Assay results published in ChEMBL document CHEMBL1165999, “Cytotoxic ent-kaurane diterpenoids from Isodon rubescens var. lushiensis” (J Nat Prod, 2010).

Experiments:
HL-60 = experiment: Cytotoxicity against human HL60 cells after 48 hrs by MTT assay; type: functional, cell-based; conditions: HL-60, 48 h
Outline: (§1)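 Cells grown in RPMI-1640 or DMEM with 10% FBS at 37 °C, 5% CO2, seeded at 1 × 10^5 cells/mL. Adherent lines were left 12 h to attach; suspension cells were added just before dosing. Various concentrations were tested in triplicate for 48 h, with cisplatin and paclitaxel controls. MTT (100 µg) was then added for 4 h, cells lysed in 20% SDS-50% DMF, and OD read at 595 nm. IC50 was calculated by the Reed-Muench method.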

SMMC-7721 = experiment: Cytotoxicity against human SMMC7721 cells after 48 hrs by MTT assay; type: functional, cell-based; conditions: SMMC-7721, 48 h; outline: as §1
A549 = experiment: Cytotoxicity against human A549 cells after 48 hrs by MTT assay; type: functional, cell-based; conditions: A549, 48 h; outline: as §1
SK-BR-3 = experiment: Cytotoxicity against human SK-BR-3 cells after 48 hrs by MTT assay; type: functional, cell-based; conditions: SK-BR-3, 48 h; outline: as §1
PANC-1 = experiment: Growth inhibition of human PANC1 cells after 48 hrs by MTT assay; conditions: PANC-1, 48 h

SMILES	IC50 (HL-60) [µM]	IC50 (SMMC-7721) [µM]	IC50 (A549) [µM]	IC50 (SK-BR-3) [µM]	IC50 (PANC-1) [µM]
CC(=O)O[C@H]1C(=O)[C@@]2(C)[C@H]([C@H](OC(=O)c3ccccc3)[C@]3(O)C[C@H](OC(=O)[C@H](O)[C@@H](NC(=O)c4ccccc4)c4ccccc4)C(C)=C1C3(C)C)[C@]1(OC(C)=O)CO[C@@H]1C[C@@H]2O [PACLITAXEL]	< 0.008	< 0.008	1.4	0.11	< 0.008
C=C1C(=O)[C@@]23CC[C@@H]4C(C)(C)CC[C@H](O)[C@@]4(C)[C@@H]2[C@@H](O)C[C@@H]1[C@H]3O [PHYLLOSTACHYSIN H]	6.4	> 10	> 10	> 10	> 10
C=C1C(=O)[C@@]23[C@H](O)C[C@@H]4C(C)(C)CCC[C@@]4(C)[C@@H]2[C@@H](O)C[C@@H]1[C@H]3O [PHYLLOSTACHYSIN F]	0.85	5.5	3.3	3.3	4.5
C=C1[C@@H]2CC[C@H]3[C@]45CC[C@@H]6OC4O[C@@H](C[C@@H]5C6(C)C)[C@]3(C2)[C@@H]1O [ISOLUSHININ A]	> 10	> 10	> 10	> 10	> 10
C=C1C(=O)[C@@]23[C@H](O)C[C@@H]4C(C)(C)CCC[C@@]4(COC(C)=O)[C@@H]2[C@@H](O)[C@H](O)[C@@H]1[C@H]3O [ISOLUSHININ G]	> 10	> 10	> 10	> 10	> 10
C=C1[C@@H]2C[C@@H](O)[C@@H]3[C@](C2)(C(=O)O[C@H]2CC[C@@]4(C)CO[C@H]5OC[C@]23[C@H]54)[C@@H]1O [SCULPONEATIN B]	> 10	> 10	> 10	> 10	> 10
C=C1C(=O)[C@@]23[C@@H]4C[C@@H]5C(C)(C)[C@H](O)CC[C@@]5([C@@H](OC)O4)[C@@H]2[C@@H](O)C[C@@H]1[C@H]3O [ISOLUSHININ F]	> 10	> 10	> 10	> 10	> 10
C=C1C(=O)[C@@]23[C@H](O)C[C@@H]4C(C)(C)CCC[C@@]4(COC(C)=O)[C@@H]2[C@@H](O)C[C@@H]1[C@H]3O [FLEXICANLIN A]	0.64	9.9	9.8	> 10	5.7
C=C1C(=O)[C@@]23[C@@H]4C[C@@H]5C(C)(C)CCC[C@@]5([C@@H](OC)O4)[C@@H]2[C@@H](OC(C)=O)C[C@@H]1[C@H]3O [ISOLUSHININ D]	1.1	4.7	6.4	6.4	7
C=C1C(=O)[C@@]23[C@@H]4C[C@@H]5C(C)(C)CCC[C@@]5([C@@H](OC)O4)[C@@H]2[C@@H](O)C[C@@H]1[C@H]3O	0.95	4.4	5.6	3.3	9.8
C=C1C(=O)[C@]23[C@H](O)[C@H]1CC[C@H]2[C@@]12CO[C@]3(O)[C@@H](O)[C@@H]1C(C)(C)CC[C@@H]2O [ORIDONIN]	3.9	> 10	> 10	> 10	> 10
C=C1C(=O)[C@@]23[C@@H]4C[C@@H]5C(C)(C)CCC[C@@]5([C@@H](O)O4)[C@@H]2[C@@H](O)C[C@@H]1[C@H]3O	1.2	6.2	5.9	4.4	8.6
C=C1C(=O)[C@]23C[C@H]1C[C@@H](O)[C@H]2[C@@]1(CCC[C@@]2(C)COC(=O)[C@H]21)COC3=O [LUDONGNIN A]	3.1	> 10	> 10	> 10	> 10
C=C1[C@@H](O)[C@]23[C@H](O)[C@H]1CC[C@H]2[C@@]12CO[C@@]3(O)[C@@H](O)[C@@H]1C(C)(C)CC[C@@H]2O [ENMENOL]	6.7	> 10	> 10	> 10	> 10
C=C1C(=O)[C@@]23[C@H](O)C[C@@H]4[C@@](C)(CO)CCC[C@@]4(COC(C)=O)[C@@H]2CC[C@@H]1[C@H]3O [ISOLUSHININ H]	2.5	> 10	> 10	6.1	6.6
C=C1C(=O)[C@@]23[C@@H]4C[C@@H]5C(C)(C)CCC[C@@]5([C@@H](OCC)O4)[C@@H]2[C@@H](O)C[C@@H]1[C@H]3O	0.64	3.5	4.2	2.4	5.2
C=C1C(=O)[C@@]23[C@H](O)C[C@@H]4C(C)(C)CCC[C@@]4(CO)[C@@H]2[C@@H](O)C[C@@H]1[C@H]3O [KAMEBAKAURININ]	1.8	> 10	> 10	> 10	> 10
CO[C@@H]1OC[C@]2(C)CCC[C@]3(COC(=O)[C@@]45C[C@@H](CC[C@H]43)[C@H](C)C5=O)[C@H]12 [LUDONGNIN G]	> 10	> 10	> 10	> 10	> 10
C=C1[C@@H]2CC[C@H]3[C@]45CCC[C@@](C)(COC(C)=O)[C@H]4[C@H](O)[C@](O)(OC5)[C@]3(C2)[C@@H]1O [ISOLUSHININ B]	> 10	> 10	> 10	> 10	> 10
